Article PMC7476277 (Thorax, 2020)
Entries after “also recorded” stand apart in the source; their conditions may differ.

Legend:
[1] = test system: normal human lung fibroblasts (NHLFs); test: bFGF-induced fibroblast proliferation; format: cell-based; conditions: 100pM bFGF, 48 hours
How it was run: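 Normal human lung fibroblasts stimulated 48 h with recombinant human bFGF (100pM) plus test compound or DMSO vehicle. Proliferation measured by 3H-thymidine incorporation (counts per minute). Mean (SE) of three separate experiments.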

[2] = test system: cord blood-derived mast cells (CBMCs); test: recombinant SCF-mediated CBMC survival; format: cell-based, human; conditions: 4 nM rhSCF, 7 days
How it was run: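 Cord blood–derived MCs, differentiated from CD133+ precursors, cultured 7 days with 4 nM rhSCF plus test compound or DMSO vehicle. Then stained with viability dye and anti-ckit APC; viable ckit-positive MCs in a fixed volume counted by flow cytometry and compared with control. Mean (SE) of three separate experiments.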

[3] = test system: rat bleomycin model; test: rat bleomycin model of lung fibrosis; format: in vivo; conditions: 60 mg/kg daily oral
How it was run: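 Male CD rats, 6–8 weeks old, given intratracheal bleomycin sulphate 0.9 U/kg or saline 1 mL/kg under isoflurane on day 0. Test compound 60 mg/kg, or water vehicle, by daily oral gavage on days 0–13. Day 14: Giemsa-stained lung sections counted for MCs per lung area. H&E and Masson's trichrome images analysed for parenchymal tissue density (HDFm). Collagen proportion by trichrome image analysis, 5 sections/animal. n=5–9/group; Kruskal-Wallis.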

[4] = read-out: maximum plasma concentration achieved at steady state (cmax); 150 mg twice daily dosing; cited from earlier work
[5] = test system: CCL2 release from CBMCs; test: rhSCF-induced CCL2 release from MCs; format: cell-based; conditions: Homo sapiens, 72 h, read-out: IC50, inhibition of CCL2 release
How it was run: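 CBMCs stimulated 3 days with 4 nM rhSCF together with test compound, DMSO vehicle, anti-SCF pAb (positive control) or goat IgG isotype. CCL2 in culture supernatants quantified by MesoScale Discovery electrochemiluminescence. Mean (SE) of 3 separate experiments.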

[6] = test system: CBMCs co-cultured with NHLFs; test: CBMC:NHLF co-culture, fibroblast-mediated MC survival and fibroblast numbers; format: cell-based, human; conditions: 10 nM, day 14
How it was run: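 CBMCs and normal human lung fibroblasts were cultured alone or co-cultured at 1:1 for up to 21 days. Media lacked SCF and IL-6 and held test compound, DMSO vehicle, anti-SCF (67 nM) or goat IgG isotype (67 nM). At each time point, viability dye plus anti-ckit APC staining; viable ckit+ (MC) and ckit− (fibroblast) cells counted in a fixed volume by flow cytometry. Day-14 % inhibition vs isotype/vehicle; 3 experiments, 2 MC donors.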

[7] = target: ckit (Homo sapiens, UniProt P10721); test: rhSCF-mediated ckit phosphorylation in CBMCs; format: cell-based; conditions: 4 nM rhSCF, 10 min stimulation
Chain of ckit (P10721 26-976): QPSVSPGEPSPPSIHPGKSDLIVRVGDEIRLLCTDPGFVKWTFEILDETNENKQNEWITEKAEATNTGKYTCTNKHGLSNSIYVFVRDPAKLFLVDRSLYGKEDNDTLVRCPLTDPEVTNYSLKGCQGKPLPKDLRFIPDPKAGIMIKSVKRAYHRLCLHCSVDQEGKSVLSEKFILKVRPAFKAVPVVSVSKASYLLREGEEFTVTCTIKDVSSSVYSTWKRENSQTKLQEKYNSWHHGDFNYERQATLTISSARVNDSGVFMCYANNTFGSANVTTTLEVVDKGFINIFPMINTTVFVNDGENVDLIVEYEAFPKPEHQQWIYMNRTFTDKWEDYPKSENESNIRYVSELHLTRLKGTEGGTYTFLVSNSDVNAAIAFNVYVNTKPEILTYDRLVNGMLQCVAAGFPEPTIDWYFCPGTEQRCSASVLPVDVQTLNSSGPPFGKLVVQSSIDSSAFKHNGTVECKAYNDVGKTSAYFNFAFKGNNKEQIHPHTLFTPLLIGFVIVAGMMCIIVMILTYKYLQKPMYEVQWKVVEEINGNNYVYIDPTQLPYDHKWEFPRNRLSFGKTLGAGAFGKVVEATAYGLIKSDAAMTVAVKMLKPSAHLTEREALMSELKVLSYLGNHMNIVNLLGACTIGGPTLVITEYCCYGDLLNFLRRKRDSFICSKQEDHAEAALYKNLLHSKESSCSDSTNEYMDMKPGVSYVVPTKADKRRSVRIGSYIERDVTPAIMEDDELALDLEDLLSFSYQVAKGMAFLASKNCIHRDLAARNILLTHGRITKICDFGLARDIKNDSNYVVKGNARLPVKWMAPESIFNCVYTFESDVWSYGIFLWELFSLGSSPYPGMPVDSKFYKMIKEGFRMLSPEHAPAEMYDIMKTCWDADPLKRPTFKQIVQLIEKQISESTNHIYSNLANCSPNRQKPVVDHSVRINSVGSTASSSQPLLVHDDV

With `Cc1ccc(=O)n(-c2ccccc2)c1` [pirfenidone] the “effect on bFGF-mediated fibroblast proliferation (in words)” value [1] was “no impact” and the “effect on rhSCF-mediated MC survival (in words)” value [2] was “no impact”.

In the case of `COC(=O)c1ccc2c(c1)NC(=O)/C2=C(\Nc1ccc(N(C)C(=O)CN2CCN(C)CC2)cc1)c1ccccc1` [nintedanib], the “effect on bleomycin-induced increase in lung MCs (number per area lung)” value ([3]; day 0-13, read-out day 14, 60 mg/kg) is reported as “ablated; also recorded: inhibited”, the “effect on collagen (col1a1) mRNA expression in lung” value ([3]; day 14) is reported as “no significant effect” and the “effect on fibronectin (fn1) mRNA expression in lung” value ([3]; day 14) is reported as “no significant effect”. The “effect on collagen content by Masson's trichrome (MTC)” value ([3]; day 14, 60 mg/kg) was “trend towards decreased collagen; also recorded: not statistically significant”, the “effect on histamine levels in lung homogenates” value ([3]; day 14, 60 mg/kg) was “reduction in the levels of histamine in lung homogenates, although this did not reach statistical significance” and the “effect on lung hydroxyproline levels” value ([3]; day 14, 60 mg/kg) was “no significant effect”. For the same molecule, the “effect on high tissue density frequency (HDFm) in lung parenchyma” value ([3]; day 14, vs bleomycin vehicle control, 60 mg/kg) was “significantly decreased; also recorded: inhibited”, the Cmax [4] was 70 nM and the IC50 [5] was 12.2 nM. The “effect on fibroblast-mediated MC survival (in words)” value [6] was “inhibited survival” and the “extent of inhibition of ckit phosphorylation (in words)” value [7] was “fully inhibited”.
